From PubChem BioAssay
Hits are enriched below; roughly 2% of the tested compounds scored in any of these assays.
HIF act: HIF pathway transcriptional activators, primary screen, cell-based, U2OS HRE-luciferase, luminescence; 300,000 tested, 0.32% active; activation, % at 7.5 µM (by protocol); U2OS HRE-luciferase reporter; normalized: DMSO 0%, desferrioxamine 100%; AID 1910, 2009;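 active = mean activation of at least 10% of the iron chelator positive control signal, with at least half of replicates also reaching 10%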
AI-2 QS mod: Vibrio harveyi AI-2 quorum sensing modulators, primary screen, JMH597 strain, luminescence/OD600 ratio; 300,000 tested, 0.4% active; Vibrio harveyi JMH597 AI-2 luminescence/OD600 ratio, 9 h; stronger effect = lower value; strain lacks LuxN and CqsS sensors; 0 = neutral-control median; activity change, % at 7.5 µM; in the data active = activity change below about -75%, passing the limit was not always enough;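 note: luminescence divided by OD600 gain over 9 h not by final OD600 alone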
ARNT TACC3 PPI: disruptors of ARNT/TACC3 protein interaction, primary screen, biochemical, AlphaScreen, single concentration. Transforming acidic coiled-coil-containing protein 3 (Homo sapiens), Q9Y6A5. AlphaScreen His-ARNT PAS-B/GST-TACC3 binding, luminescence; TACC3 fragment carries E629A point mutation. inhibition, % at 9.99 µM. 390,000 tested, 0.66% active. AID 623870, 2012;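 active = mean inhibition of replicates at least 50% and at least half of replicates each reaching 50%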;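 note: 0% = complete ARNT plus TACC3 wells and 100% = ARNT alone without TACC3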
T cruzi inh: inhibitors of intracellular T. cruzi growth, primary screen, luminescence, NIH3T3 host cells; T. cruzi beta-gal in NIH3T3, 90 h; inhibition, % (no concentration beside the values); 300,000 tested, 1.4% active;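 active = mean inhibition across valid replicates above about 55%, limit read from the data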;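 note: signal also drops with host cell toxicity which is not excluded here; 0% = plate median of DMSO wells and 100% = zero luminescence signal; higher percent means less beta-gal luminescence so fewer parasites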
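Assay system: NIH/3T3 host cells with β-galactosidase reporter T. cruzi; input: 5,000 host fibroblasts per well; compound: single 50 nL compound addition per well in DMSO; timing: ≥90 h infection period, 3 h prior cell attachment; measured by: GalScreen β-gal luminescence, detergent lysis, 60 min; evaluation: percent inhibition of parasite-derived β-gal signal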
Starred values were filed as active, the others as inactive; · = no result given.

SMILES	HIF act	AI-2 QS mod	ARNT TACC3 PPI	T cruzi inh
COc1ccc(NC(=O)N2CCN(c3cccc(C(F)(F)F)c3)CC2)cc1	0	8	-2	-13
CN(C)C(=O)C[C@H]1C[C@@H]2c3cc(NC(=O)Nc4ccccc4)ccc3O[C@@H]2[C@@H](CO)O1	·	·	-4	·
O=C(N/N=C/c1cc([N+](=O)[O-])ccc1O)c1cccc(N2CCCC2=O)c1	2	8	78*	-10
O=C(N/N=C/c1c(O)ccc2ccccc12)c1ccc(Br)o1	59*	12	4	41
N#Cc1nc(-c2ccccc2F)oc1NCc1cccc2c1OCO2	0	-87*	0	13
O=C(Nc1ccccc1)C12CC3CC(C1)CC(n1cnc([N+](=O)[O-])n1)(C3)C2	0	9	·	55*
CCc1ccc2nc(N(CCCN(C)C)C(=O)c3ccc(S(=O)(=O)N4CCCc5ccccc54)cc3)sc2c1	-2	6	3	61*
N#Cc1ccc(-c2csc(NNC(=O)c3ccccc3)n2)cc1	0	6	0	·
CCCC(=O)Nc1ccc2c(c1)C(=O)N(C)C[C@@H](OC)[C@@H](C)CN(Cc1nccs1)[C@@H](C)CO2	·	·	0	·
C[C@H]1CN([C@@H](C)CO)C(=O)c2cc(NS(=O)(=O)c3cn(C)cn3)ccc2O[C@H]1CN(C)S(C)(=O)=O	·	·	1	·
O=C(C[C@@H]1C[C@H]2c3cc(NS(=O)(=O)c4ccc(F)cc4)ccc3O[C@H]2[C@@H](CO)O1)N1CCOCC1	·	·	-1	·
CN(C)c1ccc(NC(=O)c2cn(-c3ccccc3)nc2-c2cccs2)cc1	1	27	2	14
COc1ccc(-c2csc(NNC3=NCCCCC3)n2)cc1	205*	7	·	51
O=c1c2cc(Cl)ccc2nc(-c2ccc([N+](=O)[O-])cc2)n1O	0	-83*	-9	-4
CCN(CC)c1ccc(C(=C2C=CC(=[N+](CC)CC)C=C2)c2ccccc2)cc1	·	·	23*	·
Cc1ccc(C)c(S(=O)(=O)N2CCN(CC(=O)NC(=O)NCc3ccccc3)CC2)c1	1	-41	-5	56*
COc1ccc(S(=O)(=O)NCC(c2cccnc2)N2CCN(c3ccccc3)CC2)cc1C (centres undefined)	0	48	8	63*
C(=N\Nc1nc2ccccc2[nH]1)/c1ccc2ncccc2c1	-3	6	-5	35
O=NN(CCc1ccncc1)c1ccc(OCc2ccccc2)cc1	-1	-25	0	72*
CC(=O)N1CCN(c2ncnc3sc(-c4ccccc4)cc23)CC1	2	19	-5	4
Clc1nc2c(-c3ccccc3)nnn2c2ccccc12	0	0	·	64*
COc1ccc(/C=C2\SC(=S)N(CCC(=O)N(CCO)Cc3ccccc3)C2=O)cc1OC	0	14	-1	65*
C=C(C)c1cccc(C(C)(C)NC(=O)NC2CCN(Cc3ccccc3)CC2)c1	-1	10	0	55*
COc1cccc(-c2nc(Oc3cc(C)cc(C)c3)c3ccccc3n2)c1O	0	13	·	-4
O=C(CN(c1cccc(Cl)c1)S(=O)(=O)c1ccc(Cl)cc1)NCc1ccccn1	0	13	47*	25
SMILES	HIF act	AI-2 QS mod	ARNT TACC3 PPI	T cruzi inh
N=C1S/C(=C\c2ccc(-c3cccc(Cl)c3)o2)C(=O)N1c1nccs1	0	15	·	16
C[C@H]1CN([C@@H](C)CO)C(=O)c2cccc(NC(=O)c3nc4ccccc4s3)c2O[C@H]1CN(C)S(=O)(=O)c1ccc(F)cc1	·	·	13	·
CN=c1scc(-c2ccccc2F)n1/N=C(\C)c1cccnc1	1	23	40*	55*
CCCN(C)C[C@@H]1OCCCC[C@H](C)Oc2ccc(NC(=O)C3CCCCC3)cc2C(=O)N([C@@H](C)CO)C[C@@H]1C	·	·	-1	·
Cn1c(SCC(=O)N2c3ccccc3Sc3ccccc32)nc2ccccc21	0	13	-1	59*
O=C(N/N=C/c1ccc(-c2ccc(Br)cc2)o1)c1ccc2c(c1)OCO2	0	21	-5	74*
Cn1cc(CN2CCCC(CNS(=O)(=O)c3cccc4cccnc34)C2)cn1 (centres undefined)	0	17	-23	-8
C[C@H](CO)N1C[C@H](C)[C@H](CN(C)C)Oc2cc(-c3cccc(F)c3)ccc2S1(=O)=O	·	·	-3	·
Cc1c(CCC(=O)O)c(=O)oc2cc3occ(-c4ccc(Cl)cc4)c3cc12	1	3	45*	2
C[C@H](CO)N1C[C@H](C)[C@@H](CN(C)Cc2ccc(Cl)c(Cl)c2)OCCCC[C@H](C)Oc2ccc(NC(=O)Cc3ccccc3)cc2C1=O	·	·	-3	·
